{"source": "ChEMBL document CHEMBL1949516", "about": "“Synthesis and antimycobacterial evaluation of N-substituted 3-aminopyrazine-2,5-dicarbonitriles” (Bioorg Med Chem Lett, 2012)", "key": {"[1]": {"assay": "Partition coefficient, log k of the compound", "type": "physicochemical", "conditions": "octanol/water", "method_in_brief": "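Capacity factor k measured by isocratic RP-HPLC on an end-capped non-polar C18 column, with methanol as organic modifier in the mobile phase. Value given as log k and used as a lipophilicity index converted to the logP scale.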"}, "[2]": {"test_system": "Mycobacterium tuberculosis", "assay": "Antimycobacterial activity against Mycobacterium tuberculosis H37Rv CNCTC My 331/88 after 14 days by microdilution panel method", "type": "functional", "conditions": "H37Rv CNCTC My 331/88, 336 h", "method_in_brief": "(§1)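 Compounds dissolved in DMSO, diluted in Šula's semisynthetic medium in microdilution panels. Cultures grown in Šula's medium, pH 5.5, 37 °C. After 14 days incubation, activity read visually as MIC (µg/mL), also converted to µmol/L. Pyrazinamide run as standard.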"}, "Mycobacterium kansasii": {"test_system": "Mycobacterium kansasii", "assay": "Antimycobacterial activity against Mycobacterium kansasii CNCTC My 235/80 after 6 days by microdilution panel method", "type": "functional", "conditions": "CNCTC My 235/80, 144 h", "method_in_brief": "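Microdilution panel; compounds dissolved in DMSO and diluted with Šula's semisynthetic medium. Cultures grown in Šula's semisynthetic medium, pH 5.5, 37 °C. After 6 days of incubation, MIC (µg/mL) read visually. MICs also converted to molar units (µmol/L). PZA run as standard.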"}, "Mycobacterium avium [3]": {"test_system": "Mycobacterium avium", "assay": "Antimycobacterial activity against Mycobacterium avium CNCTC My 80/72 after 14 days by microdilution panel method", "type": "functional", "conditions": "CNCTC My 80/72, 336 h", "method_in_brief": "as §1"}, "Mycobacterium avium [4]": {"test_system": "Mycobacterium avium", "assay": "Antimycobacterial activity against Mycobacterium avium CNCTC My 152/73 after 14 days by microdilution panel method", "type": "functional", "conditions": "CNCTC My 152/73, 336 h", "method_in_brief": "as §1"}, "[5]": {"assay": "Aqueous solubility of the compound", "type": "physicochemical", "conditions": "buffer"}}, "data": [{"molecule": "N#Cc1cnc(C#N)c(Cl)n1", "values": [{"measurement": "log K", "setting": "[1]", "result": 0.5792}, {"measurement": "MIC", "setting": "[2]", "result": 25, "unit": "µg/mL"}, {"measurement": "MIC", "setting": "Mycobacterium kansasii", "result": "> 200", "unit": "µg/mL"}, {"measurement": "MIC", "setting": "Mycobacterium avium [3]", "result": 100, "unit": "µg/mL"}, {"measurement": "MIC", "setting": "Mycobacterium avium [4]", "result": 100, "unit": "µg/mL"}]}, {"molecule": "CNc1nc(C#N)cnc1C#N", "values": [{"measurement": "log K", "setting": "[1]", "result": 0.5859}, {"measurement": "MIC", "setting": "[2]", "result": 100, "unit": "µg/mL"}, {"measurement": "MIC", "setting": "Mycobacterium kansasii", "result": 100, "unit": "µg/mL"}, {"measurement": "MIC", "setting": "Mycobacterium avium [3]", "result": "> 200", "unit": "µg/mL"}, {"measurement": "MIC", "setting": "Mycobacterium avium [4]", "result": "> 200", "unit": "µg/mL"}]}, {"molecule": "CCNc1nc(C#N)cnc1C#N", "values": [{"measurement": "log K", "setting": "[1]", "result": 0.6146}, {"measurement": "MIC", "setting": "[2]", "result": 100, "unit": "µg/mL"}, {"measurement": "MIC", "setting": "Mycobacterium kansasii", "result": 200, "unit": "µg/mL"}, {"measurement": "MIC", "setting": "Mycobacterium avium [3]", "result": "> 200", "unit": "µg/mL"}, {"measurement": "MIC", "setting": "Mycobacterium avium [4]", "result": "> 200", "unit": "µg/mL"}]}, {"molecule": "CCCNc1nc(C#N)cnc1C#N", "values": [{"measurement": "log K", "setting": "[1]", "result": 0.6497}, {"measurement": "MIC", "setting": "[2]", "result": 200, "unit": "µg/mL"}, {"measurement": "MIC", "setting": "Mycobacterium kansasii", "result": 200, "unit": "µg/mL"}, {"measurement": "MIC", "setting": "Mycobacterium avium [3]", "result": 200, "unit": "µg/mL"}, {"measurement": "MIC", "setting": "Mycobacterium avium [4]", "result": 200, "unit": "µg/mL"}]}, {"molecule": "CCCCNc1nc(C#N)cnc1C#N", "values": [{"measurement": "log K", "setting": "[1]", "result": 0.7088}, {"measurement": "MIC", "setting": "[2]", "result": 100, "unit": "µg/mL"}, {"measurement": "MIC", "setting": "Mycobacterium kansasii", "result": 100, "unit": "µg/mL"}, {"measurement": "MIC", "setting": "Mycobacterium avium [3]", "result": 100, "unit": "µg/mL"}, {"measurement": "MIC", "setting": "Mycobacterium avium [4]", "result": 100, "unit": "µg/mL"}]}, {"molecule": "CCCCCNc1nc(C#N)cnc1C#N", "values": [{"measurement": "log K", "setting": "[1]", "result": 0.7901}, {"measurement": "MIC", "setting": "[2]", "result": 50, "unit": "µg/mL"}, {"measurement": "MIC", "setting": "Mycobacterium kansasii", "result": 100, "unit": "µg/mL"}, {"measurement": "MIC", "setting": "Mycobacterium avium [3]", "result": 100, "unit": "µg/mL"}, {"measurement": "MIC", "setting": "Mycobacterium avium [4]", "result": 100, "unit": "µg/mL"}]}, {"molecule": "CCCCCCNc1nc(C#N)cnc1C#N", "values": [{"measurement": "log K", "setting": "[1]", "result": 0.9133}, {"measurement": "MIC", "setting": "[2]", "result": 25, "unit": "µg/mL"}, {"measurement": "MIC", "setting": "Mycobacterium kansasii", "result": 50, "unit": "µg/mL"}, {"measurement": "MIC", "setting": "Mycobacterium avium [3]", "result": 100, "unit": "µg/mL"}, {"measurement": "MIC", "setting": "Mycobacterium avium [4]", "result": 100, "unit": "µg/mL"}]}, {"molecule": "CCCCCCCNc1nc(C#N)cnc1C#N", "values": [{"measurement": "log K", "setting": "[1]", "result": 1.0243}, {"measurement": "MIC", "setting": "[2]", "result": 12.5, "unit": "µg/mL"}, {"measurement": "MIC", "setting": "Mycobacterium kansasii", "result": "> 200", "unit": "µg/mL"}, {"measurement": "MIC", "setting": "Mycobacterium avium [3]", "result": "> 200", "unit": "µg/mL"}, {"measurement": "MIC", "setting": "Mycobacterium avium [4]", "result": "> 200", "unit": "µg/mL"}]}, {"molecule": "CCCCCCCCNc1nc(C#N)cnc1C#N", "values": [{"measurement": "log K", "setting": "[1]", "result": 1.1953}, {"measurement": "MIC", "setting": "[2]", "result": 25, "unit": "µg/mL"}, {"measurement": "MIC", "setting": "Mycobacterium kansasii", "result": 100, "unit": "µg/mL"}, {"measurement": "MIC", "setting": "Mycobacterium avium [3]", "result": "> 200", "unit": "µg/mL"}, {"measurement": "MIC", "setting": "Mycobacterium avium [4]", "result": "> 200", "unit": "µg/mL"}]}, {"molecule": "N#Cc1cnc(C#N)c(NC2CCCC2)n1", "values": [{"measurement": "log K", "setting": "[1]", "result": 0.7273}, {"measurement": "MIC", "setting": "[2]", "result": "> 200", "unit": "µg/mL"}, {"measurement": "MIC", "setting": "Mycobacterium kansasii", "result": "> 200", "unit": "µg/mL"}, {"measurement": "MIC", "setting": "Mycobacterium avium [3]", "result": "> 200", "unit": "µg/mL"}, {"measurement": "MIC", "setting": "Mycobacterium avium [4]", "result": "> 200", "unit": "µg/mL"}, {"measurement": "solubility", "setting": "[5]", "result": "Insoluble"}]}, {"molecule": "N#Cc1cnc(C#N)c(NC2CCCCC2)n1", "values": [{"measurement": "log K", "setting": "[1]", "result": 0.7896}, {"measurement": "MIC", "setting": "[2]", "result": "> 200", "unit": "µg/mL"}, {"measurement": "MIC", "setting": "Mycobacterium kansasii", "result": "> 200", "unit": "µg/mL"}, {"measurement": "MIC", "setting": "Mycobacterium avium [3]", "result": "> 200", "unit": "µg/mL"}, {"measurement": "MIC", "setting": "Mycobacterium avium [4]", "result": "> 200", "unit": "µg/mL"}, {"measurement": "solubility", "setting": "[5]", "result": "Insoluble"}]}, {"molecule": "N#Cc1cnc(C#N)c(NC2CCCCCC2)n1", "values": [{"measurement": "log K", "setting": "[1]", "result": 0.8789}, {"measurement": "MIC", "setting": "[2]", "result": "> 200", "unit": "µg/mL"}, {"measurement": "MIC", "setting": "Mycobacterium kansasii", "result": "> 200", "unit": "µg/mL"}, {"measurement": "MIC", "setting": "Mycobacterium avium [3]", "result": "> 200", "unit": "µg/mL"}, {"measurement": "MIC", "setting": "Mycobacterium avium [4]", "result": "> 200", "unit": "µg/mL"}, {"measurement": "solubility", "setting": "[5]", "result": "Insoluble"}]}, {"molecule": "CCN(CC)c1nc(C#N)cnc1C#N", "values": [{"measurement": "log K", "setting": "[1]", "result": 0.6685}, {"measurement": "MIC", "setting": "[2]", "result": 100, "unit": "µg/mL"}, {"measurement": "MIC", "setting": "Mycobacterium kansasii", "result": 100, "unit": "µg/mL"}, {"measurement": "MIC", "setting": "Mycobacterium avium [3]", "result": "> 200", "unit": "µg/mL"}, {"measurement": "MIC", "setting": "Mycobacterium avium [4]", "result": "> 200", "unit": "µg/mL"}]}, {"molecule": "CN1CCN(c2nc(C#N)cnc2C#N)CC1", "values": [{"measurement": "log K", "setting": "[1]", "result": 0.5946}, {"measurement": "MIC", "setting": "[2]", "result": "> 200", "unit": "µg/mL"}, {"measurement": "MIC", "setting": "Mycobacterium kansasii", "result": "> 200", "unit": "µg/mL"}, {"measurement": "MIC", "setting": "Mycobacterium avium [3]", "result": "> 200", "unit": "µg/mL"}, {"measurement": "MIC", "setting": "Mycobacterium avium [4]", "result": "> 200", "unit": "µg/mL"}]}, {"molecule": "N#Cc1cnc(C#N)c(N2CCOCC2)n1", "values": [{"measurement": "log K", "setting": "[1]", "result": 0.583}, {"measurement": "MIC", "setting": "[2]", "result": 200, "unit": "µg/mL"}, {"measurement": "MIC", "setting": "Mycobacterium kansasii", "result": 200, "unit": "µg/mL"}, {"measurement": "MIC", "setting": "Mycobacterium avium [3]", "result": "> 200", "unit": "µg/mL"}, {"measurement": "MIC", "setting": "Mycobacterium avium [4]", "result": "> 200", "unit": "µg/mL"}]}, {"molecule": "NC(=O)c1cnccn1", "note": "[PYRAZINAMIDE]", "values": [{"measurement": "log K", "setting": "[1]", "result": 0.0514}, {"measurement": "MIC", "setting": "[2]", "result": 12.5, "unit": "µg/mL"}, {"measurement": "MIC", "setting": "Mycobacterium kansasii", "result": "> 200", "unit": "µg/mL"}, {"measurement": "MIC", "setting": "Mycobacterium avium [3]", "result": "> 200", "unit": "µg/mL"}, {"measurement": "MIC", "setting": "Mycobacterium avium [4]", "result": "> 200", "unit": "µg/mL"}]}]}
